From ChEMBL document CHEMBL1138367, “Synthesis and in vivo evaluation of non-hepatotoxic acetaminophen analogs” (Bioorg Med Chem, 2007)
Active and inactive are the calls of the source.

Experiments:
[1] = Drug level in CD1 mouse urine assessed as glucuronate level; assay type: ADME, tissue-based; conditions: in vivo
Mus musculus [2] = assay: Analgesic activity in CD1 mouse upto 3010 umol/kg by hot plate assay; assay type: functional, organism-based
How it was run: (§1)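 Oral doses given to overnight-fasted mice. Latency to lick the hind paw was recorded on a 54 ± 1 °C hot plate, with a 30 s cut-off assigned to non-responders. Testing was done blind.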

HepG2 [3] = assay: Upregulation of Fas-ligand in HEPG2 cells by Western blot; assay type: functional, cell-based; conditions: Homo sapiens
How it was run: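 HEPG-2 cells at 80% confluence, serum-starved 6–8 h (EMEM, 0.5% FBS), then treated with 100 µM for the times indicated at 37 °C. Fas-ligand measured by Western blot on extracts normalised for protein (15–20 µg loaded), Fas-L-specific antibody, ECL detection, densitometric quantitation.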

HepG2 [4] = assay: Activation of CAR in HEPG2 cells at 100 uM by Western blot; assay type: functional, cell-based; conditions: Homo sapiens
How it was run: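 HEPG-2 cells in EMEM/NEAA/10% FBS, 37 °C, 5% CO2; at 80% confluence held 6–8 h in EMEM with 0.5% FBS, then treated at 100 µM for the times indicated. CAR detected by Western blot on cell extracts (15–20 µg protein, 8–16% gel) with human CAR-specific antibody and ECL, then quantified by densitometry.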

HepG2 [5] = assay: Induction of apoptosis in HEPG2 cells by Hoechst staining; assay type: functional, cell-based; conditions: Homo sapiens
How it was run: (§2)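 Serum-starved HEPG-2 cells were treated 6–8 h at 37 °C (100 µM). After washing with PBS, cells were stained with Hoechst (2 µM final) for 45 min at 37 °C. Apoptotic cells were detected by confocal fluorescence microscopy.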

Mus musculus [6] = assay: Hepatotoxicity in CD1 mouse assessed as plasma GOT levels at 6 mmol/kg; assay type: toxicity, organism-based; conditions: in vivo
How it was run: (§3)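 CD-1 mice, fasted overnight, dosed orally with 6 mmol/kg by esophageal cannula under brief halothane anesthesia, or vehicle. Blood collected after decapitation at 24 h into heparinized syringes. Plasma spun 3000 rpm for 10 min at 4 C. GPT and GOT activity measured with a spectrophotometric kit. n = 8–12.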

[7] = Drug level in CD1 mouse urine assessed as unmetabolized fractions at 3 mmol/kg, po; assay type: ADME, tissue-based; conditions: read-out: Activity
How it was run: (§4)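 Two-month-old CD-1 mice, fasted overnight, given a single oral 3 mmol/kg dose in Tween 20 under light halothane. Housed two per metabolic cage, with food from 6 h; urine collected on ice over 24 h. After centrifugation and filtration, analysed by HPLC–MS on a C18 column with an ammonium acetate/acetonitrile gradient; UV detection at 280, 254 and 210 nm.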

Mus musculus [8] = organism: Mus musculus; assay: Analgesic activity in CD1 mouse by formalin-induced pain model after 30 mins; assay type: functional; conditions: for ED50: CD1, 0.5 h
How it was run: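 Oral dosing (fasted, halothane, esophageal cannula) 30 min before sc injection of 30 µL 5% buffered formalin into one hind plantar paw. Paw-licking time recorded in 5-min blocks over 90 min; mice habituated to the test box 90 min the day before. Three-way ANOVA (drug × dose × time) with Tukey; ED50 by nonlinear regression.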

HepG2 [9] = assay: Hepatotoxicity against HEPG2 cells after 6 to 8 hrs by tryptan blue exclusion test; assay type: functional, cell-based; conditions: Homo sapiens
How it was run: (§5)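 HEPG-2 cells at 80% confluence were serum-starved 6–8 h (EMEM, 0.5% FBS), then exposed to the compound for 6–8 h at 37 °C. Cell toxicity was assessed by Trypan blue exclusion.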

Mus musculus [10] = assay: Hepatotoxicity in CD1 mouse assessed as plasma GPT levels at 6 mmol/kg; assay type: toxicity, organism-based; conditions: in vivo; how it was run: as §3
Mus musculus [11] = assay: (§6) Toxicity in CD1 mouse assessed as mortality at 6 mmol/kg; assay type: organism-based; conditions: mouse, in vivo
How it was run: (§7)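 CD-1 mice, fasted overnight, given a single oral dose of 6 mmol/kg by esophageal cannula under brief halothane anesthesia. Deaths recorded 24 h after dosing, expressed as a fraction of the group (n = 10).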

Mus musculus [12] = assay: Analgesic activity in CD1 mouse upto 3010 umol/kg by tail flick test; assay type: functional, organism-based
How it was run: (§8)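 Oral doses given to fasted mice. A focused light beam was aimed at the tail, with intensity set for baseline latencies of 3–4 s; withdrawal latency was recorded by photoelectric cell. Testing was done blind.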

Mus musculus [13] = assay: Hepatotoxicity in CD1 mouse assessed as hepatic glutathione levels at 6 mmol/kg; assay type: toxicity, organism-based; conditions: in vivo
How it was run: (§9)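 Male CD-1 mice (20–30 g), fasted overnight, received 6 mmol/kg orally by esophageal cannula under brief halothane anesthesia, or vehicle. At 3 h the livers were saline-perfused. Liver was homogenized 5% w/v and kidney 10% w/v in 5% MPA, then centrifuged 3000g for 10 min at 4 C. Supernatant glutathione read colorimetrically. n = 8–12.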

Mus musculus [14] = assay: Analgesic activity in CD1 mouse assessed as acetic acid-induced writhing at 1 mmol/kg, po after 1 hr; assay type: functional
How it was run: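 Mice fasted overnight, dosed orally by esophageal cannula under brief halothane, 1 mmol/kg; 1 h reading, n = 9–16 per group. Writhing induced by ip 0.4% acetic acid, 10 mL/kg, given 25 min after drug; writhes counted for 10 min starting 5 min after injection. Expressed as % analgesia ± SEM.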

Mus musculus [15] = assay: Hepatotoxicity in CD1 mouse assessed as renal glutathione levels at 6 mmol/kg; assay type: toxicity, organism-based; conditions: in vivo; how it was run: as §9
Mus musculus [16] = organism: Mus musculus; assay: Analgesic activity in CD1 mouse by acetic acid-induced writhing test after 30 to 40 mins; assay type: functional
How it was run: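 Overnight-fasted mice given several oral doses by esophageal cannulation under brief halothane. Acetic acid 0.4% (10 mL/kg ip) injected 25 min post-dose; writhes counted over 10 min from 5 min after injection, i.e. 30–40 min after dosing. Percent analgesia vs vehicle; two-way ANOVA with Tukey; ED50 by nonlinear regression.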

Mus musculus [17] = assay: Antiinflammatory activity in CD1 mouse by carrageenan-induced paw edema method; assay type: functional, organism-based
How it was run: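 Male CD-1 mice dosed orally; 30 min later, under halothane, 50 µL 1% lambda-carrageenan in saline was injected into one hind plantar paw. Paw volume was measured by paw volume meter before and 4 h after injection, expressed as % of vehicle controls ± SEM; n = 4–5 per dose. Indomethacin 30 mg/kg po served as positive control.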

Mus musculus [18] = assay: Hepatotoxicity in mouse assessed as plasma GPT levels at 3.7 mmol/kg, po after 24 hrs; assay type: toxicity, organism-based; conditions: in vivo
How it was run: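 C57BL/6 mice given a single 3.7 mmol/kg oral dose; plasma GPT measured spectrophotometrically 24 h later and reported as SF units/mL ± SD.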

[19] = Drug level in CD1 mouse urine assessed as 2-{[(4-Hydroxyphenylcarbamoyl)methyl]sulphamoyl}benzoic acid level at 3 mmol/kg, po; assay type: ADME, tissue-based; conditions: in vivo; how it was run: as §4
Mus musculus [20] = assay: Hepatotoxicity in CD1 mouse assessed as increased plasma GPT levels at 6 mmol/kg; assay type: toxicity, organism-based; conditions: in vivo
How it was run: (§10)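 Male CD-1 mice (20–30 g), fasted overnight, received 6 mmol/kg orally by esophageal cannula. At 24 h, blood was collected by decapitation into heparinized syringes and plasma obtained by centrifugation at 4 °C. GPT and GOT were determined with a spectrophotometric kit; n = 8–12. Mortality was recorded at 24 h.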

Mus musculus [21] = assay: Analgesic activity in CD1 mouse upto 6620 umol/kg by hot plate assay; assay type: functional, organism-based; how it was run: as §1
Mus musculus [22] = assay: Hepatotoxicity in CD1 mouse assessed as increased plasma GOT levels at 6 mmol/kg; assay type: toxicity, organism-based; conditions: in vivo; how it was run: as §10
Mus musculus [23] = assay: Hepatotoxicity in CD1 mouse assessed as reduction in hepatic glutathione levels at 6 mmol/kg; assay type: toxicity, organism-based; conditions: in vivo
How it was run: (§11)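 Male CD-1 mice (20–30 g), fasted, given 6 mmol/kg orally; killed 3 h later and livers perfused with heparinized saline. Liver homogenized to 5% w/v and kidney to 10% w/v in 5% MPA, then centrifuged 3000g for 10 min at 4 °C. Glutathione in supernatant measured by colorimetric kit; n = 8–12.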

[24] = Hepatotoxicity in C57BL/6 mouse; assay type: toxicity, organism-based; conditions: in vivo
Mus musculus [25] = assay: Hepatotoxicity in CD1 mouse assessed as reduction in renal glutathione levels at 6 mmol/kg; assay type: toxicity, organism-based; conditions: in vivo; how it was run: as §11
[26] = as §6; assay type: organism-based; conditions: CD1, mouse, in vivo, 6 mmol/kg; read-out: Activity; how it was run: as §7
HepG2 [27] = assay: Hepatotoxicity against HEPG2 cells at 200 uM after 6 to 8 hrs by tryptan blue exclusion test; assay type: functional, cell-based; conditions: Homo sapiens; how it was run: as §5
HepG2 [28] = assay: Hepatotoxicity against HEPG2 cells at 100 uM after 6 to 8 hrs by tryptan blue exclusion test; assay type: functional, cell-based; conditions: Homo sapiens; how it was run: as §5
Mus musculus [29] = assay: Analgesic activity in CD1 mouse upto 6620 umol/kg by tail flick test; assay type: functional, organism-based; how it was run: as §8
HepG2 [30] = assay: Induction of apoptosis in HEPG2 cells at 100 uM after 6 to 8 hrs by Hoechst staining; assay type: functional, cell-based; conditions: Homo sapiens; how it was run: as §2
[31] = Drug level in CD1 mouse urine assessed as glucuronate level at 3 mmol/kg, po; assay type: ADME, tissue-based; conditions: in vivo; how it was run: as §4

## O=C(CNS(=O)(=O)c1ccccc1C(=O)O)Nc1ccc(O[C@@H]2O[C@H](C(=O)O)[C@@H](O)[C@H](O)[C@H]2O)cc1
[1]
  Activity: 23.7%

## O=C(CN1C(=O)c2ccccc2S1(=O)=O)Nc1ccc(O)cc1
Mus musculus [2]
  Activity: inactive
HepG2 [3]
  Activity: inactive
HepG2 [4]
  Activity: inactive
HepG2 [5]
  Activity: inactive
Mus musculus [6]
  Activity: Not Active
[7]
  dose excreted: 0.9%
Mus musculus [8]
  Activity: Dose-dependent effect
  ED50: 260 µmol/kg
HepG2 [9]
  Activity: inactive
Mus musculus [10]
  Activity: Not Active
Mus musculus [11]
  Activity: Not Active
Mus musculus [12]
  Activity: inactive
Mus musculus [13]
  Activity: Not Active
Mus musculus [14]
  Activity: 62.42%
Mus musculus [15]
  Activity: Not Active
Mus musculus [16]
  Activity: Dose-dependent effect
  ED50: 640 µmol/kg
Mus musculus [17]
  Activity: inactive
Mus musculus [18]
  Activity: 30.5 U/ml

## O=C(CCN1C(=O)c2ccccc2S1(=O)=O)Nc1ccc(O)cc1
Mus musculus [14]
  Activity: 43.8%
Mus musculus [18]
  Activity: 28.85 U/ml

## O=C(CNS(=O)(=O)c1ccccc1C(=O)O)Nc1ccc(O)cc1
[19]
  Activity: 38.6%

## O=C(CCCCN1C(=O)c2ccccc2S1(=O)=O)Nc1ccc(O)cc1
Mus musculus [14]
  Activity: 32.56%
Mus musculus [18]
  Activity: 44.16 U/ml

## CC(=O)Nc1ccc(O)cc1 [ACETAMINOPHEN]
Mus musculus [20]
  Activity: Active
HepG2 [3]
  Activity: Active
Mus musculus [21]
  Activity: inactive
Mus musculus [22]
  Activity: Active
Mus musculus [23]
  Activity: Active
[24]
  LD50: 3700 µmol/kg
HepG2 [4]
  Activity: Active
Mus musculus [25]
  Activity: Active
Mus musculus [8]
  Activity: Dose-dependent effect
  ED50: 1900 µmol/kg
[26]
  mortality: 40%
HepG2 [27]
  Activity: Active
HepG2 [28]
  Activity: Active
Mus musculus [14]
  Activity: 61.32%
Mus musculus [29]
  Activity: inactive
Mus musculus [16]
  Activity: Dose-dependent effect
  ED50: 1290 µmol/kg
HepG2 [30]
  Activity: Active
Mus musculus [17]
  Activity: inactive
Mus musculus [18]
  Activity: 299.01 U/ml

## O=C(CN1C(=O)c2ccccc2S1(=O)=O)Nc1ccc(O[C@@H]2O[C@H](C(=O)O)[C@@H](O)[C@H](O)[C@H]2O)cc1
[31]
  Activity: 32%

## O=C(CCCCCN1C(=O)c2ccccc2S1(=O)=O)Nc1ccc(O)cc1
Mus musculus [14]
  Activity: 53.72%
Mus musculus [18]
  Activity: 29.52 U/ml

## O=C(CCCN1C(=O)c2ccccc2S1(=O)=O)Nc1ccc(O)cc1
Mus musculus [14]
  Activity: 28.9%
Mus musculus [18]
  Activity: 82.62 U/ml
